# Measured values gathered from unrelated publications.
# Protocols differ between the studies behind these lines.
# Target: Interleukin-1 receptor-associated kinase 4 (IRAK4, Homo sapiens, UniProt Q9NWZ3)
# Residues used in one study (Q9NWZ3 1-460): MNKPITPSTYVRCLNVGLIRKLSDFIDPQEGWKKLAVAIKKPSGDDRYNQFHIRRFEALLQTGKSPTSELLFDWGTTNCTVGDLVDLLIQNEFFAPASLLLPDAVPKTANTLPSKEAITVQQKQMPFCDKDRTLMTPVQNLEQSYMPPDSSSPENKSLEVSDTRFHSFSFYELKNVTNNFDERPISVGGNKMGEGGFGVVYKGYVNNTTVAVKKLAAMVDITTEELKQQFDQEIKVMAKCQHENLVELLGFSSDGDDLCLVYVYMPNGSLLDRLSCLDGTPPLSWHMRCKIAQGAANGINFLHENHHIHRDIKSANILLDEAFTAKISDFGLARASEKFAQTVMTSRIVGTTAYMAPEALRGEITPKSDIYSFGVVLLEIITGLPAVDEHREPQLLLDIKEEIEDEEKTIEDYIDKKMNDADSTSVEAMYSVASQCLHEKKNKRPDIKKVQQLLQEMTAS
test,conditions,endpoint,value,Structure (SMILES)
cell-free assay,0.1 µM,remaining signal,56%,C1=C/COCc2cc(ccc2OCCN2CCCC2)Nc2nccc(n2)-c2cccc(c2)COC/1
"enzyme activity, inhibitor, radiometric",1 µM,remaining activity,3.01%,CS(=O)(=NC#N)c1ccccc1Nc1nc(Nc2ccc(CO)nc2)ncc1Cl (centres unmarked)
"enzyme activity, inhibitor",0.1 µM,inhibition,1.9%,Cc1cc(O)c(-c2ccc([C@@H](C)CN(C)C)cc2)c2c1[nH]c(=O)c1sccc12
"enzyme activity, inhibitor, radiometric",1 µM,remaining activity,0.79%,C#Cc1cnc(Nc2ccc(CO)nc2)nc1Nc1ccccc1S(C)(=O)=NC#N (centres unmarked)
binding,1 µM,remaining binding,100%,Cc1ccc(NC(=O)c2ccnc(C(F)(F)F)c2)cc1-c1cc(OCCO)nc(N2CCOCC2)c1
"binding, competition with immobilised ligand",0.5 µM,remaining binding,93%,CCCCC(=O)Nc1ccc(-c2ccc3ncn(CCC)c(=O)c3c2)cn1
"enzyme activity, inhibitor, radiometric",1 µM,remaining activity,13.4%,CS(=O)(=O)c1ccccc1Nc1nc(Nc2ccnc(CO)c2)ncc1Cl
"enzyme activity, inhibitor",1 µM,inhibition,22%,C=CC(=O)N1CCC[C@@H](n2nc(-c3ccc(Oc4ccccc4)cc3)c3c(N)ncnc32)C1
"enzyme activity, inhibitor",0.2 µM,inhibition,10.1%,C#Cc1cc(-c2cc(Nc3nc(N[C@@H](C)c4ccc(F)cn4)ncc3Cl)n[nH]2)ccc1C=O
"enzyme activity, inhibitor",1 µM,inhibition,16%,CC#CC(=O)N1CCC[C@H]1c1nc(-c2ccc(C(=O)Nc3ccccn3)cc2)c2c(N)nccn12
binding,1 µM,remaining binding,52%,CN1CCN(C(=O)c2ccc(NC(=O)Nc3ccc(N(C)c4ccnc(Nc5ccc(CS(C)(=O)=O)cc5)n4)cc3)cc2)CC1
